# Legend:
# Assay type in all cases: in vivo, human
# [1] = Plasma avexitide pharmacokinetics at end of each 14-day treatment period
# In short: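 Plasma for drug concentration was drawn at the end of each 14-day SC regimen (30 mg every 12 h; 60 mg each morning) on days 29 and 43. Sampling times were −90, 0, 60, 180 and 330 min […], with the trough taken immediately before the −90 min dose. C0, Cmax and AUC0-t were summarised descriptively.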
# [2] = tested on: patients with postbariatric hypoglycemia (PBH); experiment: Mixed-meal tolerance testing; settings: for GLP-1, AUC(0–180), mean value (SD) / Glucagon, AUC(0–180), mean value (SD) / Glucose, AUC(0–180), mean value (SD) / GLP-1, fasting, mean value (SD) / GLP-1, peak, mean value (SD) / Glucagon, fasting, mean value (SD) / Glucagon, peak, mean value (SD) / Glucose, AUC(peak:nadir), mean value (SD) / Glucose, fasting, mean value (SD) / Glucose, peak, mean value (SD) / Insulin, fasting, mean value (SD) / Glucose, nadir (primary endpoint), mean value (SD) / Insulin, peak (secondary endpoint), mean value (SD): 14 days, N = 17; for GLP-1, AUC(0–180), mean value (SD) / Glucagon, AUC(0–180), mean value (SD) / Glucose, AUC(0–180), mean value (SD): 0 to 180 minutes; for Glucose, nadir (primary endpoint), mean value (SD): postprandial plasma, within 3 hours of MMTT; for Insulin, peak (secondary endpoint), mean value (SD): postprandial; for Participants requiring rescue during MMTT: vs 47% with placebo
# In short: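 Crossover design: 18 female patients got SC placebo for 14 days, then the test compound at 30 mg every 12 h and 60 mg each morning for 14 days each, in random order. After an overnight fast, each period ended with a 180-min MMTT: 64 g carbohydrate drink over 10 min. Plasma glucose, insulin, C-peptide, GLP-1 and glucagon were sampled every 15 min. Rescue was IV dextrose (point-of-care glucose ≤50 mg/dL with neuroglycopenic symptoms, or ≤40 mg/dL).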
# [3] = tested on: patients with postbariatric hypoglycemia (PBH); experiment: Outpatient blinded continuous glucose monitoring; settings: for No. events <54 mg/dL 8 AM-12 AM, mean value (SD) / No. events <54 mg/dL 12 AM-8 AM, mean value (SD): CGM, sustained at least 15 minutes, normalized to 14 days; for No. events <54 mg/dL 8 AM-12 AM, mean value (SD) / No. events <54 mg/dL 12 AM-8 AM, mean value (SD) / % Time <54 mg/dL 8 AM-12 AM, mean value (SD) / % Time >250 mg/dL 24 hours, mean value (SD): N = 17; for % Time <54 mg/dL 8 AM-12 AM, mean value (SD) / % Time >250 mg/dL 24 hours, mean value (SD): percentage of CGM values
# In short: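 Blinded CGM was worn at home through three 14-day periods (placebo, then SC test compound 30 mg twice daily or 60 mg once daily), with two injections daily for blinding. Read-outs were % CGM values <54 mg/dL (8 am–12 am or 12 am–8 am) or >250 mg/dL, normalised to 14 days. LS means were placebo-adjusted by mixed-effect model (treatment, sequence, period fixed; subject within sequence random).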
# [4] = tested on: patients with postbariatric hypoglycemia (PBH); experiment: Outpatient hypoglycemia captured by SMBG/eDiary; settings: for Rate of Level 2 hypoglycemia, mean value (SD): SMBG <54 mg/dL; for Rate of Level 2 hypoglycemia, mean value (SD) / Rate of Level 1 hypoglycemia, mean value (SD): episodes normalized to 14 days, N = 17; for Rate of Level 1 hypoglycemia, mean value (SD): SMBG <70 mg/dL
# In short: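 Outpatients logged each hypoglycaemic episode in an eDiary, using a glucometer (SMBG) over each 14-day period. Entries were symptoms, lowest SMBG, treatment, need for assistance, and postprandial or not. Levels were defined as Level 1 SMBG <70 mg/dL, Level 2 <54 mg/dL, and Level 3 needing another person's assistance. Rate was distinct episodes divided by days, normalised to 14 days. Placebo-adjusted LS means came from a mixed-effect model.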
# [5] = tested on: patients with postbariatric hypoglycemia (PBH); experiment: Safety: treatment-emergent adverse events, laboratory and physical findings
# [6] = plasma, end of each 14-day treatment period, SC
# [7] = avexitide 30 mg twice daily SC, MMTT
# [8] = avexitide 30 mg twice daily, MMTT
# [9] = avexitide 60 mg once daily SC, MMTT
# [10] = avexitide 60 mg once daily, MMTT
substance,measurement,setting,value
exendin (9-39) [Avexitide],Evidence of systemic plasma exposure,[1]; both dosing regimens,observed in all patients
same,"Mean (AUC0-t) exposure, higher for 60 mg once daily than 30 mg twice daily",[1]; [6],40%
same,"Peak (Cmax) exposure, higher for 60 mg once daily than 30 mg twice daily",[1]; [6],72%
same,Fewer participants requiring rescue during MMTT compared with placebo,[2]; avexitide 30 mg twice daily,50%
same,"GLP-1, AUC(0–180), mean value (SD)",[2]; [7],330.8 (140.5) h×mg/dL
same,"Glucagon, AUC(0–180), mean value (SD)",[2]; [7],466.7 (131.2) h × mg/dL
same,"Glucose, AUC(0–180), mean value (SD)",[2]; [7],320.0 (89.5) h × mg/dL
same,"GLP-1, fasting, mean value (SD)",[2]; [7],12.7 (3.4) pg/mL
same,"GLP-1, peak, mean value (SD)",[2]; [7],413.3 (193.6) pg/mL
same,"Glucagon, fasting, mean value (SD)",[2]; [7],156.3 (0) pg/mL
same,"Glucagon, peak, mean value (SD)",[2]; [7],196.7 (49.8) pg/mL
same,"Glucose, AUC(peak:nadir), mean value (SD)",[2]; [7],192.3 (91.9) h × mg/dL
same,"Glucose, fasting, mean value (SD)",[2]; [7],87.5 (6.0) mg/dL
same,"Glucose, peak, mean value (SD)",[2]; [7],218.2 (45.2) mg/dL
same,"Insulin, fasting, mean value (SD)",[2]; [7],4.5 (2.7) μIU/mL
same,"Glucose, nadir (primary endpoint), mean value (SD)",[2]; avexitide 30 mg twice daily SC,57.1 (16.5) mg/dL
same,"Insulin, peak (secondary endpoint), mean value (SD)",[2]; [7],349.5 (156.9) μIU/mL
same,AUC glucose concentrations higher than placebo,[2]; [8],12%
same,Increase of mean plasma glucose nadir compared with placebo,[2]; [8],21%
same,LS mean postprandial insulin peak lower than with placebo,[2]; [8],104.53 μIU/mL
same,Reduction of peak insulin compared with placebo,[2]; [8],23%
same,Participants requiring rescue during MMTT,[2]; avexitide 30 mg twice daily,24%
same,Fewer participants requiring rescue during MMTT compared with placebo,[2]; avexitide 60 mg once daily,75%
same,"GLP-1, AUC(0–180), mean value (SD)",[2]; [9],351.1 (127.5) h×mg/dL
same,"Glucagon, AUC(0–180), mean value (SD)",[2]; [9],484.1 (96.7) h × mg/dL
same,"Glucose, AUC(0–180), mean value (SD)",[2]; [9],338.1 (80.7) h × mg/dL
same,"GLP-1, fasting, mean value (SD)",[2]; [9],12.7 (4.6) pg/mL
same,"GLP-1, peak, mean value (SD)",[2]; [9],397.1 (150.2) pg/mL
same,"Glucagon, fasting, mean value (SD)",[2]; [9],156.8 (2.2) pg/mL
same,"Glucagon, peak, mean value (SD)",[2]; [9],182.9 (35.9) pg/mL
same,"Glucose, AUC(peak:nadir), mean value (SD)",[2]; [9],204.6 (86.3) h × mg/dL
same,"Glucose, fasting, mean value (SD)",[2]; [9],84.6 (4.2) mg/dL
same,"Glucose, peak, mean value (SD)",[2]; [9],224.5 (47.3) mg/dL
same,"Insulin, fasting, mean value (SD)",[2]; [9],4.1 (2.6) μIU/mL
same,"Glucose, nadir (primary endpoint), mean value (SD)",[2]; avexitide 60 mg once daily SC,59.2 (16.1) mg/dL
same,"Insulin, peak (secondary endpoint), mean value (SD)",[2]; [9],357.2 (190.9) μIU/mL
same,AUC glucose concentrations higher than placebo,[2]; [10],18%
same,Increase of mean plasma glucose nadir compared with placebo,[2]; [10],26%
same,LS mean postprandial insulin peak lower than with placebo,[2]; [10],96.29 μIU/mL
same,Reduction of peak insulin compared with placebo,[2]; [10],21%
same,Participants requiring rescue during MMTT,[2]; avexitide 60 mg once daily,12%
same,Postprandial concentrations of GLP-1 and glucagon relative to placebo,"[2]; both avexitide treatment regimens, MMTT",significantly higher
same,"Influence on fasting insulin, GLP-1, or glucagon","[2]; both dosing regimens, MMTT",no influence
same,"No. events <54 mg/dL 8 AM-12 AM, mean value (SD)",[3]; avexitide 30 mg twice daily SC,2.82 (3.00)
same,"No. events <54 mg/dL 12 AM-8 AM, mean value (SD)",[3]; avexitide 30 mg twice daily SC,2.34 (3.03)
same,"% Time <54 mg/dL 8 AM-12 AM, mean value (SD)",[3]; avexitide 30 mg twice daily SC,0.99 (1.12) %
same,"% Time >250 mg/dL 24 hours, mean value (SD)",[3]; avexitide 30 mg twice daily SC,0.99 (1.34) %
same,Reduction of mean percent time with glucose <54 mg/dL,"[3]; avexitide 30 mg twice daily, blinded CGM",50%
same,"No. events <54 mg/dL 8 AM-12 AM, mean value (SD)",[3]; avexitide 60 mg once daily SC,3.46 (2.48)
same,"No. events <54 mg/dL 12 AM-8 AM, mean value (SD)",[3]; avexitide 60 mg once daily SC,3.56 (4.18)
same,"% Time <54 mg/dL 8 AM-12 AM, mean value (SD)",[3]; avexitide 60 mg once daily SC,1.49 (1.70) %
same,"% Time >250 mg/dL 24 hours, mean value (SD)",[3]; avexitide 60 mg once daily SC,0.85 (0.98) %
same,Reduction of mean percent time with glucose <54 mg/dL,"[3]; avexitide 60 mg once daily, blinded CGM",24%
same,Percent time with glucose >250 mg/dL,"[3]; blinded CGM, across treatment groups",less than 1%
same,Reduction of rate of SMBG <54 mg/dL (Level 2 hypoglycemia) compared with placebo,[4]; avexitide 30 mg twice daily,40%
same,Reduction of rate of SMBG <70 mg/dL (Level 1 hypoglycemia) compared with placebo,[4]; avexitide 30 mg twice daily,30%
same,Reduction of rate of severe hypoglycemia (Level 3) events,[4]; avexitide 30 mg twice daily,23%
same,"Rate of Level 2 hypoglycemia, mean value (SD)",[4]; avexitide 30 mg twice daily SC,1.21 (1.65)
same,"Rate of Level 1 hypoglycemia, mean value (SD)",[4]; avexitide 30 mg twice daily SC,2.81 (2.13)
same,Reduction of rate of SMBG <54 mg/dL (Level 2 hypoglycemia) compared with placebo,[4]; avexitide 60 mg once daily,60%
same,Reduction of rate of SMBG <70 mg/dL (Level 1 hypoglycemia) compared with placebo,[4]; avexitide 60 mg once daily,61%
same,Reduction of rate of severe hypoglycemia (Level 3) events,[4]; avexitide 60 mg once daily,56%
same,"Rate of Level 2 hypoglycemia, mean value (SD)",[4]; avexitide 60 mg once daily SC,0.81 (0.88)
same,"Rate of Level 1 hypoglycemia, mean value (SD)",[4]; avexitide 60 mg once daily SC,1.56 (1.27)
same,"Serious adverse event (presyncope), reported as unrelated to study drug and self-limited",[5]; avexitide 60 mg once daily,1
same,"Changes in vital signs, body weight, hematology or chemistry",[5]; both dosing regimens,No clinically significant changes
same,Patient withdrawals,[5]; both dosing regimens,no patient withdrawals
same,Treatment-related serious adverse events,[5]; both dosing regimens,no treatment-related serious adverse events
same,Tolerability,"[5]; both dosing regimens, 28 days",well tolerated
